The source of these data is ChEMBL document CHEMBL4622978, “Tumor-Activated Benzothiazole Inhibitors of Stearoyl-CoA Desaturase” (J Med Chem, 2020).

Each structure is given as a SMILES string. Active and inactive are the calls of the source. The rule behind the calls is not given here. A value given as a limit tells only on which side of the number the result lay.

A short description of data set [1]: Cmax in fat of CD-1 female mouse at 10 mg/kg, ip single dose by LC-MS/MS analysis. The settings on record: CD-1, mouse.
Data set [2] can be described thus: AUC in lung of CD-1 female mouse at 10 mg/kg, ip single dose by LC-MS/MS analysis. The following applies: CD-1, mouse.
Data set [3] is described as follows: Cmax in lung of CD-1 female mouse at 10 mg/kg, ip single dose by LC-MS/MS analysis. The settings on record: CD-1, mouse.
A short description of data set [4]: AUC in plasma of CD-1 female mouse at 10 mg/kg, ip single dose by LC-MS/MS analysis. The settings on record: CD-1, mouse.
The nature of data set [5]: Cmax in plasma of CD-1 female mouse at 10 mg/kg, ip single dose by LC-MS/MS analysis. The settings on record: CD-1, mouse.
For data set [6], the system named is NCI-H2122. The data set can be described thus: Antitumor activity against human NCI-H2122 cells xenografted in nod-SCID mouse fed normal chow diet at 10 mg/kg, ip BID for 3 weeks. The format is functional, organism-based. The method in brief:
(§1)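 Female NOD-SCID mice, 6–8 weeks, on control diet (4.1% soybean-oil fat) or fat-free diet (0.1% fat). Three days later, 5 × 10⁶ H2122 cells injected subcutaneously into the left flank. At ~100 mm³, randomized to groups of six. Dosing 10 mg/kg BID, 20 mg/kg QD, or vehicle BID (10% DMSO, 10% Kolliphor EL, 80% 50 mM lactic acid pH 3.6) for three weeks. Caliper measurements twice weekly; volume = length × width² × π/6.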
Background: In xenograft studies the graft and the host belong to different species.

Data set [7] is described as follows: Toxicity in fat-free diet fed nod-SCID mouse xenografted with NCI-H2122 cells assessed as effect on appearance at 20 mg/kg, ip QD for 3 weeks. Type of data set: organism-based. The following applies: in vivo, 504 h.
Data set [8] in a line: Toxicity in fat-free diet fed nod-SCID mouse xenografted with NCI-H2122 cells assessed as effect on body weight at 20 mg/kg, ip QD for 3 weeks. The settings on record: in vivo, 504 h. The format is organism-based.
Data set [9] can be described thus: Toxicity in fat-free diet fed nod-SCID mouse xenografted with NCI-H2122 cells assessed as effect on appearance at 10 mg/kg, ip BID for 3 weeks. Type of data set: organism-based. The settings on record: in vivo, 504 h.
The nature of data set [10]: Toxicity in normal chow diet fed nod-SCID mouse xenografted with NCI-H2122 cells assessed as effect on appearance at 10 mg/kg, ip BID for 3 weeks. The format is organism-based. The settings on record: in vivo, 504 h.
Data set [11] can be described thus: Drug metabolism in human NCI-H2122 cells assessed as (R)-4-(amino(phenyl)methyl)-N-(6-hydroxybenzo[d]thiazol-2-yl)-benzamide formation at 100 nM by in presence of CYP4F inhibitor HET0016 LC-MS/MS analysis. Type of data set: ADME, cell-based. The settings on record: nci-h2122, 0.1 µM. The method in brief:
(§2)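 H2122 and H1155 pLVX (empty vector) cells, 4000/well, adhered overnight. Then fresh medium with 100 nM prodrug, ±1 μM HET0016 (CYP4A/4F inhibitor), at 37 °C, 5% CO2. At varying times, cells and medium lysed and protein-precipitated with 2 volumes methanol/0.2% formic acid containing internal standard, then spun at 16,000g for 5 min. Parent and demethylated metabolite quantified by LC-MS/MS against standard curves in blank cell lysates.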

Data set [12] can be described thus: Toxicity in normal chow diet fed nod-SCID mouse xenografted with NCI-H2122 cells assessed as effect on body weight at 10 mg/kg, ip BID for 3 weeks. The format is organism-based. The settings on record: in vivo, 504 h.
In data set [13] the test system is NCI-H2122. The data set can be described thus: Antitumor activity against human NCI-H2122 cells xenografted in nod-SCID mouse fed fat-free diet at 20 mg/kg, ip QD for 3 weeks. The format is functional, organism-based. The method in brief: as §1
Data set [14] is described as follows: Toxicity in fat-free diet fed nod-SCID mouse xenografted with NCI-H2122 cells assessed as body weight loss at 10 mg/kg, ip BID for 3 weeks (reference value: <5%). Type of data set: organism-based. The following applies: in vivo, 504 h.
The nature of data set [15]: Half life in human NCI-H2122 cells at 100 nM in presence of CYP4F inhibitor HET0016 by LC-MS/MS analysis. The format is ADME, cell-based. The settings on record: with HET0016 (CYP4F inhibitor), concentration not stated. Summed up: as §2
Data set [16] is described as follows: Half life in human NCI-H1155 cells at 100 nM by LC-MS/MS analysis. Type of data set: ADME, cell-based. The method in brief: as §2
The nature of data set [17]: Toxicity in normal chow diet fed nod-SCID mouse xenografted with NCI-H2122 cells assessed as effect on behavior at 20 mg/kg, ip QD for 3 weeks. Type of data set: organism-based. The settings on record: in vivo, 504 h.
Data set [18] relates to NCI-H2122. Put plainly: Antitumor activity against human NCI-H2122 cells xenografted in nod-SCID mouse fed normal chow diet at 20 mg/kg, ip QD for 3 weeks. Type of data set: functional, organism-based. Summed up:
as §1

Data set [19] is described as follows: Drug metabolism in human NCI-H2122 cells assessed as (R)-4-(amino(phenyl)methyl)-N-(6-hydroxybenzo[d]thiazol-2-yl)-benzamide formation at 100 nM by LC-MS/MS analysis. Type of data set: ADME, cell-based. The settings on record: nci-h2122, 0.1 µM. The method in brief:
as §2

Data set [20] in a line: Toxicity in normal chow diet fed nod-SCID mouse xenografted with NCI-H2122 cells assessed as body weight loss at 20 mg/kg, ip QD for 3 weeks (reference value: <5%). The format is organism-based. The settings on record: in vivo, 504 h.
Data set [21] is described as follows: Toxicity in normal chow diet fed nod-SCID mouse xenografted with NCI-H2122 cells assessed as effect on behavior at 10 mg/kg, ip BID for 3 weeks. Type of data set: organism-based. The following applies: in vivo, 504 h.
A short description of data set [22]: Half life in human NCI-H2122 cells at 100 nM by LC-MS/MS analysis. Type of data set: ADME, cell-based. The method in brief: as §2
The nature of data set [23]: Drug metabolism in human NCI-H1155 cells assessed as (R)-4-(amino(phenyl)methyl)-N-(6-hydroxybenzo[d]thiazol-2-yl)-benzamide formation at 100 nM by LC-MS/MS analysis. Type of data set: ADME, cell-based. The following applies: nci-h1155, 0.1 µM. The method in brief: as §2
Data set [24] deals with NCI-H2122. Put plainly: Antitumor activity against human NCI-H2122 cells xenografted in nod-SCID mouse fed fat-free diet at 10 mg/kg, ip BID for 3 weeks. Type of data set: functional, organism-based. The method in brief:
as §1

The nature of data set [25]: Toxicity in fat-free diet fed nod-SCID mouse xenografted with NCI-H2122 cells assessed as effect on behavior at 20 mg/kg, ip QD for 3 weeks. The format is organism-based. The following applies: in vivo, 504 h.
Data set [26] in a line: Toxicity in normal chow diet fed nod-SCID mouse xenografted with NCI-H2122 cells assessed as effect on body weight at 20 mg/kg, ip QD for 3 weeks. The format is organism-based. The settings on record: in vivo, 504 h.
Data set [27] is described as follows: Drug level in tumor of normal chow diet fed nod-SCID mouse xenografted with NCI-H2122 cells at 20 mg/kg, ip QD for 3 weeks and measured 3 hrs after final dose by LC-MS/MS analysis. The following applies: read-out: Drug uptake. Type of data set: ADME, organism-based, Neoplasm. Summed up: (§3)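 Xenografted NOD-SCID mice on control or fat-free diet, dosed for three weeks, euthanized 3 h after the last dose. Plasma and tumor homogenate (3 volumes PBS) mixed with 2 volumes acetonitrile or methanol with 0.15% formic acid and internal standard, then centrifuged. Drug form quantified by LC-MS/MS against spiked blank-matrix standard curves.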

A short description of data set [28]: Drug level in plasma of fat-free diet fed nod-SCID mouse xenografted with NCI-H2122 cells at 20 mg/kg, ip QD for 3 weeks and measured 3 hrs after final dose by LC-MS/MS analysis. The format is ADME, organism-based. Summed up: as §3
Data set [29] is described as follows: Toxicity in normal chow diet fed nod-SCID mouse xenografted with NCI-H2122 cells assessed as body weight loss at 10 mg/kg, ip BID for 3 weeks (reference value: <5%). The following applies: in vivo, 504 h. The format is organism-based.
Data set [30] in a line: Drug level in plasma of normal chow diet fed nod-SCID mouse xenografted with NCI-H2122 cells at 20 mg/kg, ip QD for 3 weeks and measured 3 hrs after final dose by LC-MS/MS analysis. The format is ADME, organism-based. The method in brief: as §3
Data set [31] is described as follows: Toxicity in fat-free diet fed nod-SCID mouse xenografted with NCI-H2122 cells assessed as body weight loss at 20 mg/kg, ip QD for 3 weeks (reference value: <5%). The format is organism-based. The settings on record: in vivo, 504 h.
Data set [32] can be described thus: Drug level in tumor of fat-free diet fed nod-SCID mouse xenografted with NCI-H2122 cells at 20 mg/kg, ip QD for 3 weeks and measured 3 hrs after final dose by LC-MS/MS analysis. The settings on record: read-out: Drug uptake. Type of data set: ADME, organism-based, Neoplasm. Summed up:
as §3

The nature of data set [33]: Toxicity in fat-free diet fed nod-SCID mouse xenografted with NCI-H2122 cells assessed as effect on body weight at 10 mg/kg, ip BID for 3 weeks. Type of data set: organism-based. The following applies: in vivo, 504 h.
Data set [34] in a line: Toxicity in fat-free diet fed nod-SCID mouse xenografted with NCI-H2122 cells assessed as effect on behavior at 10 mg/kg, ip BID for 3 weeks. The format is organism-based. The following applies: in vivo, 504 h.
A short description of data set [35]: Toxicity in normal chow diet fed nod-SCID mouse xenografted with NCI-H2122 cells assessed as effect on appearance at 20 mg/kg, ip QD for 3 weeks. The format is organism-based. The following applies: in vivo, 504 h.
The nature of data set [36]: Drug level in tumor of nod-SCID mouse xenografted with human NCI-H2122 cells at 20 mg/kg, ip single dose and measured after 7 hrs by LC-MS/MS analysis. The settings on record: read-out: Drug uptake.
Data set [37] can be described thus: AUC in fat of CD-1 female mouse at 10 mg/kg, ip single dose by LC-MS/MS analysis. The following applies: CD-1, mouse.

For `COc1ccc2nc(NC(=O)c3ccc(C(=O)c4ccccc4)cc3)sc2c1`, the figures for the Cmax in [1], in data set [3] and in data set [5] were 90 µM, 0.9 µM and 0.3 µM, respectively. The AUC – broadly, the area under the concentration-time curve, a measure of exposure – at 504 h was found to be 2.6 µM·h in [2] and 0.6 µM·h in [4].

Turning to `COc1ccc2nc(NC(=O)c3ccc([C@H](N)c4ccccc4)cc3)sc2c1`, the outcome in [6], in [13], in data set [18] and in [24] was Active. Also, the Activity entry in data set [7] is listed as “Non-Toxic”; in data set [8] it was “Non-Toxic”; in data set [9] it was “Non-Toxic”; in data set [10], “Non-Toxic”; in [12], “Non-Toxic”; in [14], 17%. Moreover, the Activity result is “Non-Toxic” in data set [17]; 5% in [20]; “Non-Toxic” in data set [21]; “Non-Toxic” in [25]; “Non-Toxic” in data set [26]; 13% in data set [29]. Besides, the Activity in [31] is 7%; in [33], “Non-Toxic”; in data set [34], “Non-Toxic”; in data set [35], “Non-Toxic”. Moreover, the figures for the Drug metabolism result in data set [11], in data set [19] and in data set [23] were “Metabolite_Notdetected”, “Metabolite_Detected” and “Metabolite_Notdetected”, respectively. Besides, the half-life (as a rule, the time in which the quantity being followed falls by half) at 0.1 µM in data set [15] was greater than 48 h; in [16], greater than 48 h; in data set [22], 19 h. For the same molecule, the area under the curve (AUC) at 504 h in data set [4] is 1.6 µM·h. Moreover, in data set [5], the concentration peaked (Cmax) at 0.9 µM. The concentration at 3 h in [27], in data set [28], in data set [30] and in data set [32] was greater than 5 µM each time.

Consider `N[C@H](c1ccccc1)c1ccc(C(=O)Nc2nc3ccccc3s2)cc1`, for which the Drug metabolism entry in data set [19] was “Metabolite_Detected”.

As for `COc1ccc2nc(NC(=O)c3ccc(C(N)c4ccccc4)cc3)sc2c1` (racemic), the figures for the peak concentration (Cmax) in data set [1], in data set [3] and in data set [5] were 94 µM, 61 µM and 1.5 µM, respectively. Also, the area under the curve (AUC) at 504 h in [2] amounted to 160 µM·h; in data set [4] it was 3 µM·h; in data set [37], 77 µM·h. In addition, the concentration at 7 h in data set [36] stood at 7 µM.

Regarding `COc1ccc2nc(NC(=O)c3ccc(C(O)c4ccccn4)cc3)sc2c1` (racemic), the Cmax (in general, the peak of the concentration-time curve) turned out to be 120 µM in data set [1], 26 µM in data set [3] and 11 µM in data set [5]. The AUC at 504 h in data set [2] came out at 17 µM·h; in [4] it was 9.6 µM·h; in data set [37] it was 70 µM·h.
